ChEMBL document CHEMBL2021799, “Exploring the interplay of physicochemical properties, membrane permeability and giardicidal activity of some benzimidazole derivatives” (Eur J Med Chem, 2012)
≈ marks a conversion by molar mass, not a printed value.

How the values were obtained:
Giardia intestinalis [1] = assay: Antiparasitic activity against Giardia duodenalis IMSS:0989 after 48 hrs; format: functional, organism-based; conditions: IMSS:0989, 48 h
Procedure, shortened: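 G. duodenalis trophozoites grown in modified TYI-S-33 with 10% calf serum and bovine bile. 5 × 10⁴ trophozoites incubated 48 h at 37 °C with increasing compound concentrations; DMSO-treated trophozoites as negative control. An aliquot was then subcultured 48 h in fresh drug-free medium, trophozoites counted, and IC50 obtained by Probit analysis.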

Caco-2 [2] = assay: Apparent permeability from basolateral to apical side of human Caco2 cells at 100 uM up to 90 mins; conditions: caco-2, 1.5 h
[3] = Aqueous solubility of the compound
Caco-2 [4] = assay: Apparent permeability from apical to basolateral side of human Caco2 cells at 100 uM up to 90 mins; conditions: caco-2, 1.5 h
[5] = Distribution coefficient, log D of the compound; conditions: octanol/water
[6] = Lipophilicity, logkw of the compound by RP-HPLC analysis
Caco-2 [7] = assay: Influx ratio of permeability from basolateral to apical side over apical to basolateral side in human Caco2 cells at 100 uM up to 90 mins; conditions: caco-2, 1.5 h
Caco-2 [8] = assay: Efflux ratio of permeability from apical to basolateral side over basolateral to apical side in human Caco2 cells at 100 uM up to 90 mins; conditions: caco-2, 1.5 h
Giardia intestinalis [9] = assay: Ratio of metronidazole IC50 to compound IC50 for Giardia duodenalis IMSS:0989; format: functional
[10] = aqueous medium, not specified further

Compound | IC50 (Giardia intestinalis [1]) | Papp (Caco-2 [2]) | solubility [3, 10] | Papp (Caco-2 [4]) | logD [5] | logKw [6] | log1/S ([3]; buffer) | Ratio (Caco-2 [7]) | Ratio (Caco-2 [8]) | solubility ([3]; buffer) | Ratio IC50 (Giardia intestinalis [9])
O=C(O)c1ccc2nc(C(F)(F)F)[nH]c2c1 | 172 nM | 0.74 ×10⁻⁶ cm/s | 0.189 µg/mL (≈ 0.819 µM) | 0.57 ×10⁻⁶ cm/s | – | – | – | – | – | – | –
COC(=O)c1ccc2[nH]c(C(F)(F)F)nc2c1 | 1190 nM | 23 ×10⁻⁶ cm/s | 0.555 µg/mL (≈ 2.27 µM) | 32.7 ×10⁻⁶ cm/s | 3.52 | 1.94 | 5.64 | 1.42 | 0.7 | – | –
Cn1c(N)nc2cc(Cl)ccc21 | 242 nM | 9.57 ×10⁻⁶ cm/s | – | 5.21 ×10⁻⁶ cm/s | 4.95 | 3.19 | 9.12 | 0.54 | 1.83 | 0.0001 µg/mL (≈ 0.000551 µM) | –
Cn1c(C(F)(F)F)nc2cc(C(=O)O)ccc21 | 2770 nM | 7.25 ×10⁻⁶ cm/s | 10.9 µg/mL (≈ 44.6 µM) | 9.83 ×10⁻⁶ cm/s | 2.98 | 1.47 | 4.35 | 1.35 | 0.74 | – | –
Cn1c(C(F)(F)F)nc2ccc(C(=O)O)cc21 | 330 nM | 4.65 ×10⁻⁶ cm/s | 98.7 µg/mL (≈ 404 µM) | 5.09 ×10⁻⁶ cm/s | 3.7 | 1.13 | 3.39 | 1.09 | 0.91 | – | –
COC(=O)c1ccc2c(c1)nc(C(F)(F)F)n2C | 2450 nM | 23.9 ×10⁻⁶ cm/s | 0.281 µg/mL (≈ 1.09 µM) | 26.7 ×10⁻⁶ cm/s | 3.65 | 2.05 | 5.96 | 1.11 | 0.89 | – | –
COC(=O)c1ccc2nc(C(F)(F)F)n(C)c2c1 | 3820 nM | 21.8 ×10⁻⁶ cm/s | 0.0859 µg/mL (≈ 0.333 µM) | 39.2 ×10⁻⁶ cm/s | 3.86 | 2.24 | 6.47 | 1.8 | 0.55 | – | –
CCN(CC)C(=O)COC(=O)c1ccc2c(c1)nc(C(F)(F)F)n2C | 133 nM | 11 ×10⁻⁶ cm/s | 0.0401 µg/mL (≈ 0.112 µM) | 21.9 ×10⁻⁶ cm/s | 4.06 | 2.4 | 6.94 | 1.99 | 0.5 | – | –
CCN(CC)C(=O)COC(=O)c1ccc2nc(C(F)(F)F)n(C)c2c1 | 470 nM | 13 ×10⁻⁶ cm/s | 0.0572 µg/mL (≈ 0.16 µM) | 15.4 ×10⁻⁶ cm/s | 2.81 | 2.29 | 6.62 | 1.17 | 0.84 | – | –
CNC(=O)c1ccc2[nH]c(C(F)(F)F)nc2c1 | 320 nM | – | 87.8 µg/mL (≈ 361 µM) | – | 2.68 | 1.21 | 3.6 | – | – | – | –
CNC(=O)c1ccc2nc(C(F)(F)F)n(C)c2c1 | 211 nM | 8.98 ×10⁻⁶ cm/s | 29.6 µg/mL (≈ 115 µM) | 14.6 ×10⁻⁶ cm/s | 3.92 | 1.33 | 3.93 | 1.62 | 0.61 | – | –
CSc1nc2ccccc2n1C | 33 nM | 9.57 ×10⁻⁶ cm/s | 1.14 µg/mL (≈ 6.39 µM) | 7.12 ×10⁻⁶ cm/s | 3.33 | 1.78 | 5.19 | 0.74 | 1.34 | – | –
Cn1c(S)nc2ccccc21 | 18 nM | 14.5 ×10⁻⁶ cm/s | 36 µg/mL (≈ 219 µM) | 8.14 ×10⁻⁶ cm/s | 2.7 | 1.23 | 3.65 | 0.56 | 1.78 | – | 67
Cn1c(S)nc2ccc(Cl)cc21 | 20 nM | 27.2 ×10⁻⁶ cm/s | 0.588 µg/mL (≈ 2.96 µM) | 14.1 ×10⁻⁶ cm/s | 3.47 | 1.9 | 5.59 | 0.51 | 1.93 | – | 27
CSc1nc2ccc(Cl)cc2n1C | 122 nM | – | – | – | – | – | – | – | – | – | –
Cc1nc2cc(Cl)c(Cl)cc2n1C | 55 nM | 11.2 ×10⁻⁶ cm/s | 0.0716 µg/mL (≈ 0.333 µM) | 7.98 ×10⁻⁶ cm/s | 3.86 | 2.24 | 6.47 | 0.71 | 1.4 | – | –
Cc1nc2ccccc2n1C | 89 nM | 10.2 ×10⁻⁶ cm/s | 5790 µg/mL (≈ 39600 µM) | 9.03 ×10⁻⁶ cm/s | 1.77 | 0.42 | 1.4 | 0.88 | 1.13 | – | –
CSc1nc2cc(Cl)ccc2n1C | 28 nM | 14.2 ×10⁻⁶ cm/s | 0.0172 µg/mL (≈ 0.0809 µM) | 7.59 ×10⁻⁶ cm/s | 4.11 | 2.46 | 7.09 | 0.53 | 1.87 | – | –
Cn1c(S)nc2cc(Cl)ccc21 | 45 nM | 9.57 ×10⁻⁶ cm/s | 3.79 µg/mL (≈ 19.1 µM) | 6.92 ×10⁻⁶ cm/s | 3.14 | 1.61 | 4.71 | 0.72 | 1.38 | – | 61
Cc1nc2ccc(Cl)cc2n1C | 44 nM | – | – | – | – | – | – | – | – | – | –
FC(F)(F)c1nc2ccccc2[nH]1 | – | – | 0.992 µg/mL (≈ 5.33 µM) | – | 3.36 | 1.8 | 5.27 | – | – | – | –
Cn1c(C(F)(F)F)nc2ccc(Cl)cc21 | – | – | 0.033 µg/mL (≈ 0.141 µM) | – | 4.02 | 2.37 | 6.85 | – | – | – | –
FC(F)(F)c1nc2cc(Cl)c(Cl)cc2[nH]1 | – | – | 0.0025 µg/mL (≈ 0.0098 µM) | – | 4.49 | 2.78 | 8 | – | – | – | –
Cn1c(C(F)(F)F)nc2cc(Cl)ccc21 | – | – | 0.0412 µg/mL (≈ 0.176 µM) | – | 3.98 | 2.33 | 6.75 | – | – | – | –
CCCSc1ccc2nc(NC(=O)OC)[nH]c2c1 [ALBENDAZOLE] | – | 1.99 ×10⁻⁶ cm/s | 0.75 µg/mL (≈ 2.83 µM) | 3.14 ×10⁻⁶ cm/s | 3.83 | 1.95 | 5.55 | 1.35 | 0.74 | – | –
c1ccc2[nH]cnc2c1 [BENZIMIDAZOLE] | 137000 nM | – | 7600 µg/mL (≈ 64400 µM) | – | 1.37 | 0.27 | 1.45 | – | – | – | –
COC(=O)Nc1nc2ccccc2[nH]1 [CARBENDAZIM] | – | – | – | – | 1.49 | 0.9 | 1.89 | – | – | 2441 µg/mL (≈ 12800 µM) | –
COC(=O)Nc1nc2ccc(Sc3ccccc3)cc2[nH]1 [FENBENDAZOLE] | 56 nM | – | 0.025 µg/mL (≈ 0.0835 µM) | – | 3.93 | 2.44 | 7.07 | – | – | – | –
COC(=O)Nc1nc2ccc(C(=O)c3ccccc3)cc2[nH]1 [MEBENDAZOLE] | 55 nM | 4.34 ×10⁻⁶ cm/s | – | 5.15 ×10⁻⁶ cm/s | 3.73 | 1.68 | – | – | – | – | –
CC(C)NCC(O)COc1cccc2ccccc12 (centres undefined) [PROPRANOLOL] | – | 37.9 ×10⁻⁶ cm/s | – | – | – | – | – | 1.27 | 0.78 | – | –
